Publication PMC7591136 (ACS biomaterials science & engineering, 2019)
Values after ≈ are worked out from the molar mass of the structure shown.

Experiments:
[1] = cited from earlier work
HIV-1 BaL = assay type: cell-based; settings: Human immunodeficiency virus 1, BAL, TZM-bl, 48 h
[2] = pKa determination by UV–vis titration; assay type: physicochemical; settings: neutral pH
[3] = Partition coefficients, 1-octanol / PBS pH 7.4, shake flask; assay type: physicochemical; settings: 1-octanol / PBS pH 7.4, 20 °C
Procedure, shortened: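 Shake-flask (OECD) partitioning between 1-octanol and PBS pH 7.4 at 20 °C, run in triplicate with three different organic:aqueous volume ratios. Analyte was kept below 2.0 mM in each phase. Phases were separated by centrifugation and quantified by C-18 reverse-phase HPLC (35 °C, UV 300 nm) against 8-point standard curves (0.005–1.000 mg/mL). For the ionizable parent drug, the value is a distribution coefficient.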

Cc1nnc(C(=O)NC(C)(C)c2nc(C(=O)NCc3ccc(F)cc3)c(O)c(=O)n2C)o1 [RAL, raltegravir]
aqueous solubility ([1]; neutral form): 1.3 mg/mL (≈ 2930 µM)
IC50 (HIV-1 BaL): 4.5 ± 0.5 nM
ionized fraction [2]: > 85%
apparent POW (distribution coefficient) [3]: 2.0

Cc1cc(C)c(Nc2ccnc(Nc3ccc(C#N)cc3)n2)c(C)c1 [dapivirine]
reported aqueous solubility [1]: < 0.01 g/L

O=C1Nc2ccc(Cl)cc2[C@@](C#CC2CC2)(C(F)(F)F)O1 [efavirenz]
reported aqueous solubility [1]: < 0.01 g/L

Cc1cccc(C)c1OCC(=O)N[C@@H](Cc1ccccc1)[C@@H](O)C[C@H](Cc1ccccc1)NC(=O)[C@H](C(C)C)N1CCCNC1=O [liponavir]
reported aqueous solubility [1]: < 0.01 g/L
